PMC3304101 (Journal of Medicinal Chemistry, 2010)
Where a name gives a salt, the structure may show the parent alone. Read-outs that look alike come from different tables or passages of the source.

Assays:
[1] = Hydrolysis in pH 6.0 uptake buffer; type: physicochemical; details: 37 °C, * no area decrease detected in HPLC after 2 h, ** less than 5% decrease after 2 h
[2] = Hydrolysis in pH 7.4 phosphate buffer; type: physicochemical
Procedure, shortened: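 Test compound (200 mM DMSO stock) in 10 mM phosphate buffer, pH 7.4, at 37 °C. Sampled at 0, 5, 10, 30, 60 and 120 min, quenched in 0.1% TFA, HPLC. Pseudo-first-order k from ln(remaining) vs time; t1/2=0.693/k; triplicate.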

HeLa cell homogenates = test: Hydrolysis in HeLa cell homogenates; type: in vitro ADME; details: 500 μg/mL protein, 37 °C; * no area decrease detected in HPLC after 2 h
HeLa/hPEPT1 cells = test: Direct uptake in HeLa/hPEPT1 cells; type: cell-based, human; details: for remaining in donor solution after 1 h: direct uptake study, HeLa/hPEPT1 and normal HeLa cells
Procedure, shortened: (§1)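 HeLa cells grown 5 days in 12-well plates; the hPEPT1 set was infected with hPEPT1 adenovirus 3 days before, and uninfected HeLa served as control. After a wash and 15 min preincubation in uptake buffer (pH 6.0, MES) at 37 °C, cells took 1 mM test compound for 60 min at 37 °C. Then washed ice-cold, sonicated, TFA-precipitated (7% final), HPLC; protein measured by DC assay; triplicate.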

rat jejunum = test: In situ single-pass rat jejunum perfusion; type: in vivo; details: 0.1 mM, pH 6.5, compared to co-perfused metoprolol; result in words (Figure 3)
Procedure, shortened: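 Male Wistar rats, 250–280 g, fasted 12–18 h, anesthetized i.m. with ketamine-xylazine; ~10 cm jejunal segment cannulated in situ at 37 °C. Perfused at 0.2 mL/min with pH 6.5 MES buffer containing 0.1 mM test compound, 0.4 mg/mL metoprolol and phenol red. Samples every 10 min for 1 h after 1 h steady state; HPLC. […], outlet corrected by phenol red; n=4.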

Caco-2 cell homogenates = test: Hydrolysis in Caco-2 cell homogenates; type: in vitro ADME; details: 500 μg/mL protein, 37 °C; * no area decrease detected in HPLC after 2 h
hPEPT1 = biological target: T1, hPEPT1 (Homo sapiens, UniProt P46059); test: [3H]Gly-Sar uptake inhibition in HeLa/hPEPT1 cells; type: cell-based
T1 sequence (P46059 1-708): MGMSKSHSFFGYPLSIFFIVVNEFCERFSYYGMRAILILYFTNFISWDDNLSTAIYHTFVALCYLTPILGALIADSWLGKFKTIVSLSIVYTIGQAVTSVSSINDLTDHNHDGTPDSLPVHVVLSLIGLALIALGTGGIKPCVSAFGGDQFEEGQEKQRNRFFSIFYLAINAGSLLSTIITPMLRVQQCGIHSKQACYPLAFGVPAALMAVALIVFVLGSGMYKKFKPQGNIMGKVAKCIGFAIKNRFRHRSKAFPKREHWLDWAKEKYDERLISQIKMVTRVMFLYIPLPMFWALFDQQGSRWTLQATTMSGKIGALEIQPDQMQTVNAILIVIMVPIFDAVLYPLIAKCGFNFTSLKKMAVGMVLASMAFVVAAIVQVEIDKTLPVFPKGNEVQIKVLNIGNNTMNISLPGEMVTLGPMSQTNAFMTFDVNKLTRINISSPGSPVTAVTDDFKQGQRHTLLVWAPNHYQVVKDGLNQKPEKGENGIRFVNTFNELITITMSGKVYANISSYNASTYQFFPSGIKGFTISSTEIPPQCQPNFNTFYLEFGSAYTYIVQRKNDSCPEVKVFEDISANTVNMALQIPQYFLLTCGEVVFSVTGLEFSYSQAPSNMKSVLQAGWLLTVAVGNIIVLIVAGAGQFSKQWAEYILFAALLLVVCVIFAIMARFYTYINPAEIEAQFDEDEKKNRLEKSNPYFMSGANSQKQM
Procedure, shortened: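 HeLa cells infected with hPEPT1 adenovirus 3 days before assay. Incubated 30 min at 37 °C in pH 6.0 MES uptake buffer with 10 μM Gly-Sar (0.1 μM [3H]) plus 0.05–5 mM test compound. Washed three times ice-cold, lysed in 0.1% SDS, scintillation counted. IC50 by nonlinear fitting; n=4.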

Caco-2 monolayers = test: Caco-2 monolayer permeability study; type: in vitro ADME; details: for Apparent apical-to-basolateral permeability coefficient (Papp): 200 μM, apical pH 6.0, basolateral pH 7.5, result in words (Figure 1)
Procedure, shortened: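 Caco-2 cells grown on collagen-coated 3.0 μm-pore transwell inserts and used 22–23 days post-seeding; TEER checked before and after. After 15 min preincubation at 37 °C, apical MES buffer (pH 6.0) replaced with 200 μM test compound, basolateral HEPES buffer (pH 7.5). Basolateral aliquots taken at set intervals and replaced with fresh buffer; HPLC. Papp=(1/C0A)(dQ/dt), steady-state rate; triplicate.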

[3] = cited from earlier work
HeLa cells = test: Direct uptake in normal HeLa cells; type: cell-based; details: 1 mM test compound, pH 6.0, 60 min
Procedure, shortened: as §1

[4] = substrate: CC(C)[C@H](N)C(=O)OCc1cccc(NC(=N)N)c1; test: hVACVase-mediated hydrolysis; type: biochemical, human; details: other: recombinant hVACVase, 50 mM HEPES pH 7.4, 37 °C
[5] = substrate: NC(N)=Nc1cccc(COC(=O)[C@@H](N)Cc2ccccc2)c1; test: hVACVase-mediated hydrolysis; type: biochemical, human; details: other: recombinant hVACVase, 50 mM HEPES pH 7.4, 37 °C
[6] = substrate: CC(C)[C@H](N)C(=O)OCCOCn1cnc2c(=O)[nH]c(N)nc21; test: hVACVase-mediated hydrolysis; type: biochemical, human; details: other: recombinant hVACVase, 50 mM HEPES pH 7.4, 37 °C
[7] = substrate: CC[C@H](C)[C@H](N)C(=O)OCc1cccc(N=C(N)N)c1; test: hVACVase-mediated hydrolysis; type: biochemical, human; details: other: recombinant hVACVase, 50 mM HEPES pH 7.4, 37 °C

N=C(N)Nc1cccc(CO)c1 [3-HPG, [3-(hydroxymethyl)phenyl]guanidine]
Half-lives, pH 6 buffer [1]: stable ^* | Half-lives, pH 7.4 buffer ([2]; 10 mM phosphate buffer pH 7.4, 37 °C, * no area decrease detected in HPLC after 2 h): stable ^* | Half-lives, HeLa cell homogenates (HeLa cell homogenates): stable ^* | remaining in donor solution after 1 h (HeLa/hPEPT1 cells): > 95% | Effective permeability (Peff), rat jejunum (rat jejunum): very low | Half-lives, Caco-2 cell homogenates (Caco-2 cell homogenates): stable ^*

CC[C@H](C)[C@H](N)C(=O)OCc1ccccc1 [Ile-OBz, L-Isoleucine benzyl ester 4-toluenesulfonate salt]
IC50 (hPEPT1): 1.05 ± 0.13 mM

NC(N)=Nc1cccc(COC(=O)[C@@H](N)Cc2ccccc2)c1 [Phe-3-HPG, L-Phenylalnine [3-[(aminoiminomethyl)amino]phenyl]methyl ester]
Half-lives, pH 6 buffer [1]: stable ^** | Apparent apical-to-basolateral permeability coefficient (Papp) (Caco-2 monolayers): didn’t show significantly different permeability than 3-HPG | remaining in donor solution after 1 h (HeLa/hPEPT1 cells): > 80%

N[C@@H](Cc1ccccc1)C(=O)OCc1ccccc1 [Phe-OBz, L-phenylalanine benzyl ester hydrochloride]
IC50 (hPEPT1): > 3 mM

CC(C)[C@H](N)C(=O)OCc1ccccc1 [Val-OBz, L-valine benzyl ester hydrochloride]
IC50 (hPEPT1): 0.39 ± 0.04 mM

CC1CNc2c(cccc2S(=O)(=O)N[C@@H](CCCNC(=N)N)C(=O)N2CC[C@@H](C)C[C@@H]2C(=O)O)C1 (stereo partly drawn) [argatroban]
oral bioavailability ([3]; in vivo, po): low oral bioavailability

CC(C)[C@H](N)C(=O)OCCOCn1cnc2c(=O)nc(N)[nH]c21 [valacyclovir]
Half-lives, pH 6 buffer [1]: stable ^* | half-life at 200 µM ([2]; phosphate buffer, pH 7.4): 13.8 ± 0.417 h | uptake, HeLa cells (HeLa cells): < 0.2 nmol/mg in 60 min | oral bioavailability [3]: more than 50% | remaining in donor solution after 1 h (HeLa/hPEPT1 cells): > 95% | hPEPT1/control (HeLa/hPEPT1 cells; ratio of uptake in HeLa/hPEPT1 cells to uptake in normal HeLa cells (fold)): > 25

CC(C)[C@H](N)C(=O)OCC(CO)OCn1cnc2c(=O)nc(N)[nH]c21 (stereo partly drawn) [valganciclovir]
oral bioavailability [3]: more than 50%

CC(=O)N[C@H]1[C@H]([C@H](O)[C@H](O)CO)OC(C(=O)O)=C[C@@H]1N=C(N)N [zanamivir]
oral bioavailability ([3]; result in words): low oral bioavailability

D-Valine [3-[(aminoiminomethyl)amino]phenyl]methyl ester [D-Val-3-HPG]
Apparent apical-to-basolateral permeability coefficient (Papp) (Caco-2 monolayers): no transport | Stability in apical side during Caco-2 permeability study (Caco-2 monolayers; percentage of ester form in donor solution at 120 min): 98.8 ± 0.1%

B1: hVACVase (Homo sapiens) (protein)
chain: SVTSAKVAVNGVQLHYQQTGEGDHAVLLLPGMLGSGETDFGPQLKNLNKKLFTVVAWDPRGYGHSRPPDRDFPADFFERDAKDAVDLMKALKFKKVSLLGWSDGGITALIAAAKYPSYIHKMVIWGANAYVTDEDSMIYEGIRDVSKWSERTRKPLEALYGYDYFARTCEKWVDGIRQFKHLPDGNICRHLLPRVQCPALIVHGEKDPLVPRFHADFIHKHVKGSRLHLMPEGKHNLHLRFADEFNKLAEDFLQ
Km [4]: 46 ± 5 µM | Vmax [4]: 321 µmol/min/mg | kcat [4]: 154 ± 4 s⁻¹ | kcat/Km [4]: 3.37e+06 ± 460000 M⁻¹ s⁻¹ | Km [5]: 207 ± 16 µM | Vmax [5]: 718 µmol/min/mg | kcat [5]: 345 ± 8 s⁻¹ | kcat/Km [5]: 1.66e+06 ± 160000 M⁻¹ s⁻¹ | Km [6]: 68 ± 4 µM | Vmax [6]: 120 µmol/min/mg | kcat [6]: 58 ± 1 s⁻¹ | kcat/Km [6]: 850000 ± 66000 M⁻¹ s⁻¹ | Km [7]: 9.0 ± 1.2 µM | Vmax [7]: 30 µmol/min/mg | kcat [7]: 14 ± 1 s⁻¹ | kcat/Km [7]: 1.58e+06 ± 260000 M⁻¹ s⁻¹
